Screens as filed in PubChem.
Autophagy HCS = alters autophagy in cells; calls only at 10 µM (by protocol); hit rate 0.98% among 190,000; AID 463193; MEF GFP-LC3 puncta imaging; test concentration mostly 10 µM;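 active = percentage of spot-positive cells more than 3 SD above its plate mean, without a fluorescence outlier flag or 80% toxicity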;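 also: spot-positive cell cutoff set from DMSO-treated cells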
Ins promoter up = MIN6 insulin promoter up-regulation | MIN6 insulin promoter-GFP reporter, high-content imaging; stronger effect = higher value | z-score at 5 µM | hit rate 0.3% among 190,000;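 active = z-score above 3 at 5 µM with at least 500 cells counted in the well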
MT stabilizer = microtubule stabilizers in HeLa cells | HeLa tubulin immunostaining HCS, 24 h; share of cells brighter than vehicle mean+2SD | hit rate 0.83% among 200,000 | % tubulin-high responders, % at 10 µM | AID 2205;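 active = plate Z-score above 3 for both tubulin-high and condensed-nucleus cell shares, with cell loss under 80%, at 10 µM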;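 also: anti alpha tubulin signal scored within the nucleus-defined area of each cell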
bCat nuc transl = modulators of beta-catenin nuclear translocation. nuclear translocation activity, % at 5 µM. hit rate 0.3% among 190,000. HeLa beta-catenin nuclear translocation, immunofluorescence imaging. AID 1665;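 active = nuclear translocation activity above 50% at 5 µM, with a well cell count of 50 or more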;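 also: per-cell ratio of nuclear to cytoplasmic median beta-catenin stain intensity; plate controls were DMSO negative control for no effect and GSK-3 inhibitor IX positive control for full effect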
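Signal – beta-catenin immunofluorescence imaging with DAPI · Test system – human HeLa cell line · Dosing – 5 µM primary single dose, 0.1% DMSO, 0.02–20 µM confirmation series · Measure – % activation, nuclear-to-cytoplasmic median beta-catenin signal ratio per cell · Incubation – 24 h compound exposure at 37°C, 5% CO2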
Active calls of the source: *. Only some compounds are listed: those with a hit (about 1.9% of all), similar ones and a draw of the others.

How did CCc1nnc(NC(=O)CSc2nnc(COc3ccc(C)cc3)n2-c2ccccc2)s1 do in these assays?
Autophagy HCS: inactive; Ins promoter up: 0.45; MT stabilizer: 33*; bCat nuc transl: 0

Results for CCOc1ccc(N2C(=O)CC(Sc3nc(C)cc(C)n3)C2=O)cc1 (stereo not drawn) ?
Autophagy HCS: inactive; Ins promoter up: -0.02; MT stabilizer: 2; bCat nuc transl: -2

How did CCOC(=O)C1=C(c2ccccc2)O/C(=C(/C#N)C(F)(F)F)S1 do in these assays?
Autophagy HCS: active; Ins promoter up: -0.89; MT stabilizer: 9; bCat nuc transl: 41

What do the screens show for `Cc1nc2ccccc2c2nc3ccccc3n12`?
Autophagy HCS: inactive; Ins promoter up: -0.46; MT stabilizer: 2

How did CCCCn1c(=N)n(CC(=O)c2ccc([N+](=O)[O-])cc2)c2ccccc21 do in these assays?
Autophagy HCS: active; Ins promoter up: -1.1; MT stabilizer: 6; bCat nuc transl: -1

How did COc1cc(-c2cc(C(=O)N3CCN(c4ccccn4)CC3)c3ccccc3n2)cc(OC)c1OC do in these assays?
Autophagy HCS: inactive; MT stabilizer: 4

How did O=C1c2cccc3c(N4CCCCC4)ccc(c23)C(=O)N1c1ccccc1O do in these assays?
Autophagy HCS: inactive; MT stabilizer: 3; bCat nuc transl: 1

How did N#C[C@H]1[C@H](c2ccccc2)[C@](C#N)(C(=O)c2ccccc2)[C@@H]2C=Cc3ccccc3N21 do in these assays?
Autophagy HCS: inactive; Ins promoter up: 0.7; MT stabilizer: 25*; bCat nuc transl: 78*

How did CCC(C)(C)NC(=O)COc1ccc(OCc2ccccc2)cc1 do in these assays?
Autophagy HCS: inactive; MT stabilizer: 2; bCat nuc transl: -6

Results for COc1cc(NC(=O)COc2ccc(Cl)cc2)ccc1NC(=O)C(C)C ?
Ins promoter up: -0.85; bCat nuc transl: 1

How did CCOc1cc(C)c(C(C)C)cc1S(=O)(=O)N1CC(C)OC(C)C1 (stereo not drawn) do in these assays?
Autophagy HCS: inactive; MT stabilizer: 3

What do the screens show for `CC(C)N(Cc1cc2ccccc2[nH]c1=O)C(=O)C1CCCCC1`?
Autophagy HCS: active; Ins promoter up: 0.39; MT stabilizer: 1; bCat nuc transl: -2

What do the screens show for `Clc1nn2cnnc2c2ccccc12`?
Autophagy HCS: inactive; Ins promoter up: -0.39; MT stabilizer: 1; bCat nuc transl: -2

What do the screens show for `COc1ccc(NC(=O)c2nc[nH]c2C(=O)Nc2ccccc2C)cc1`?
Autophagy HCS: inactive; Ins promoter up: -0.3; MT stabilizer: 54*; bCat nuc transl: 80*

How did COc1ccccc1-c1cc(C(=O)NCc2cccs2)no1 do in these assays?
Autophagy HCS: inactive; Ins promoter up: -0.72; MT stabilizer: 2; bCat nuc transl: -1

What do the screens show for `Cc1ccc(N=C2NC(=O)/C(=C/c3cn(C)c4ccccc34)S2)cc1C`?
Autophagy HCS: inactive; Ins promoter up: 3*; MT stabilizer: 12; bCat nuc transl: 20

What do the screens show for `Cc1ccc(S(=O)(=O)N(C)CCCC(=O)Nc2cccc3ccccc23)cc1`?
Autophagy HCS: inactive; Ins promoter up: -0.08; MT stabilizer: 3; bCat nuc transl: 3

Results for CCOC(=O)C1=C(Cc2ccc(OC)cc2)C(=O)c2ccccc2C1=O ?
Autophagy HCS: inactive; Ins promoter up: 1.2; MT stabilizer: 45*; bCat nuc transl: 2

What do the screens show for `Cc1cc(N2CCCC2)ccc1/C=C1/C(=O)N(C)C(=S)N1C`?
Autophagy HCS: inactive; MT stabilizer: 25*; bCat nuc transl: 20

Results for Cc1nc(-c2ccccc2)sc1C(=O)NN ?
Autophagy HCS: inactive; Ins promoter up: -0.13; MT stabilizer: 7; bCat nuc transl: 0

Results for COc1cccc(C2CC(=O)Nc3cc4c(cc32)OCCO4)c1OC(C)C (stereo not drawn) ?
Autophagy HCS: inactive; Ins promoter up: 0.07; MT stabilizer: 5; bCat nuc transl: 0

What do the screens show for `N#CC1=C(SCC(=O)c2ccccc2)NC2=C(C(=O)CCC2)C1c1ccco1` (stereo not drawn)?
Autophagy HCS: inactive; Ins promoter up: -2.4; MT stabilizer: 34; bCat nuc transl: 171*

Results for COCCCNC(=O)c1cc2c(=O)n(C)c3ccccc3c2n1C ?
Autophagy HCS: inactive; Ins promoter up: -0.77; MT stabilizer: 13*

How did COc1ccc(C2=NOC(C(=O)NCc3ccc(F)cc3)C2)cc1OC (stereo not drawn) do in these assays?
Autophagy HCS: inactive; Ins promoter up: 1.6; MT stabilizer: 14*; bCat nuc transl: 56*

How did Cc1ccc(S(=O)(=O)NCCC(=O)Nc2nnc(C3CC3)s2)cc1C do in these assays?
Autophagy HCS: inactive; MT stabilizer: 5; bCat nuc transl: -7

Results for O=C(COC(=O)c1ccc(NS(=O)(=O)c2ccc(F)c(F)c2)cc1)NCC1CCCO1 (stereo not drawn) ?
Autophagy HCS: inactive; Ins promoter up: -0.58; MT stabilizer: 2; bCat nuc transl: -1

How did COc1ccc(/C=N/N=C2\SC(CC(=O)O)C(=O)N2c2ccccc2)cc1 (stereo not drawn) do in these assays?
Autophagy HCS: inactive; Ins promoter up: 0.03; MT stabilizer: 3; bCat nuc transl: -3

Results for COC(=O)c1sccc1-n1cccc1C(=O)C(=O)Nc1ccc(F)cc1 ?
Autophagy HCS: inactive; Ins promoter up: -0.59; MT stabilizer: 3; bCat nuc transl: 1

How did CCCCSc1nc(SCC(=O)NCc2ccco2)c2c3c(sc2n1)COC(C)(CC)C3 (stereo not drawn) do in these assays?
Autophagy HCS: inactive; Ins promoter up: -2.1; MT stabilizer: 3; bCat nuc transl: 3

What do the screens show for `O=C(NCCCn1ccnc1)c1ccc(N2CCCCCC2)c([N+](=O)[O-])c1`?
Autophagy HCS: inactive; Ins promoter up: 0.09; MT stabilizer: 1; bCat nuc transl: -3

What do the screens show for `COc1ccc(CC(=O)N2N=C(c3ccncc3)CC2(O)C(F)(F)F)cc1` (stereo not drawn)?
Autophagy HCS: inactive; Ins promoter up: 0.01; MT stabilizer: 15*; bCat nuc transl: 12

Results for Cc1c(Cl)cccc1NC(=O)COC(=O)c1c2c(nc3ccccc13)CCN(Cc1ccccc1)C2 ?
Autophagy HCS: active; Ins promoter up: -0.22; MT stabilizer: 3; bCat nuc transl: -1

Results for O=C1c2ccccc2-c2c1cccc2C(=O)N1CCN(C(=O)c2ccco2)CC1 ?
Autophagy HCS: inactive; Ins promoter up: -0.38; MT stabilizer: 2; bCat nuc transl: -2

How did CN(NC(=O)c1cccc(Cl)c1)c1nc(-c2ccccc2)nnc1C(F)(F)F do in these assays?
Autophagy HCS: inactive; Ins promoter up: -0.12; MT stabilizer: 40*; bCat nuc transl: 0

What do the screens show for `COc1ccc2c(C)cc(SCC(=O)N(C)C3CCS(=O)(=O)C3)nc2c1` (stereo not drawn)?
Autophagy HCS: active; MT stabilizer: 5; bCat nuc transl: -2

How did COc1ccc(CSCC(=O)N/N=C/c2ccccc2O)cc1 do in these assays?
Autophagy HCS: active; Ins promoter up: 0.19; MT stabilizer: 3; bCat nuc transl: 0
